We go through two compounds from ChEMBL document CHEMBL1132142, “Extension of the polyanionic cosalane pharmacophore as a strategy for increasing anti-HIV potency” (J Med Chem, 1999).

Assay [1] concerns CD4+ve Th. Kind of assay: Compound was tested for binding of the gp120 (strain IIIb)to the CD4+ T-cell lines at 16 uM. In kind it is functional. In a few lines: (§1)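 Recombinant gp120 (strain IIIB) binding to MT-4 (CD4+ T-cell) cells was measured at each listed concentration. Read-out was % positive cells and % inhibition, alongside an isotype mAb control.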
Assay [2] deals with MT4. In words: Compound was tested for binding of the mAb (NEA9305) to the V3 loo[p of gp120, expressed on HIV-1 infected MT-4 cells at 81 uM. In kind it is functional, Homo sapiens. In a few lines: (§2)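 Binding of mAb NEA9305 to the gp120 V3 loop expressed on HIV-1-infected MT-4 cells was measured at each listed concentration. Results were given as % positive cells and % inhibition, with an isotype mAb control.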

The test system of assay [3] is CEM-SS. In words: The compound was evaluated for cytotoxicity in CEM-SS cells. In kind it is functional, Homo sapiens. The gist of the method: (§3)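 Uninfected cells (CEM-SS or MT-4, per line) were incubated with the drug in a microtiter XTT assay. Viability was expressed as percent of the uninfected drug-free control. CC50 is the concentration causing 50% cell death. Triplicates were run per plate on two sister plates, and the two plate values were averaged.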

Assay [4] relates to MT4. In words: The compound was evaluated for inhibition of cytopathic effect of HIV-2ROD in MT-4 cells. Type of assay: functional, cell-based, Homo sapiens. To be noted: mt4. In general terms: Damage to the host cells serves as the signal in cytopathic effect assays.
Assay [5] concerns CD4+ve Th. In words: Compound was tested for binding of the gp120 (strain IIIb)to the CD4+ T-cell lines at 81 uM. Type of assay: functional. The gist of the method: as §1
Assay [6] has as its system CD4+ve Th. In words: Compound was tested for binding of the gp120 (strain IIIb)to the CD4+ T-cell lines at 3.2 uM. In kind it is functional. In a few lines: as §1
Assay [7] has as its system MT4. Kind of assay: Compound was tested for binding of the mAb (NEA9305) to the V3 loo[p of gp120, expressed on HIV-1 infected MT-4 cells at 0.65 uM. Type of assay: functional, Homo sapiens. In a few lines:
as §2

Assay [8] has as its system MT4. In words: The compound was evaluated for inhibition of cytopathic effect of HIV-1 IIIB in MT-4 cells. In kind it is functional, cell-based, Homo sapiens.
The test system of assay [9] is CD4+ve Th. Kind of assay: Compound was tested for binding of the gp120 (strain IIIb)to the CD4+ T-cell lines at 0.65 uM. Type of assay: functional. In a few lines:
as §1

In assay [10] the test system is MT4. Kind of assay: Compound was tested for binding of the mAb (NEA9305) to the V3 loo[p of gp120, expressed ion HIV-1 infected MT-4 cells at 3.2 uM. In kind it is functional, Homo sapiens. The gist of the method: as §2
Assay [11] deals with MT4. In words: Compound was tested for binding of the mAb (NEA9305) to the V3 loo[p of gp120, expressed on HIV-1 infected MT-4 cells at 16 uM. Type of assay: functional, Homo sapiens. In a few lines:
as §2

Assay [12] has as its system MT4. Kind of assay: The compound was evaluated for cytotoxicity in MT-4 cells. Type of assay: functional, Homo sapiens. The gist of the method: as §3
The subject of assay [13] is CEM-SS. Kind of assay: The compound was evaluated for inhibition of cytopathic effect of HIV-1 RF in CEM-SS cells. Type of assay: functional, cell-based, Homo sapiens. The gist of the method: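 XTT-based microtiter cytoprotection assay measuring protection from HIV-1-induced cytopathic effect, read as percent of the uninfected drug-free control. EC50 is the concentration giving 50% protection in infected cultures. Results were confirmed by cell-free supernatant reverse transcriptase and p24 levels. Each plate was run in triplicate, and the EC50 values from two sister plates were averaged.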

The subject of assay [14] is MT4. In words: (§4) Compound was tested for binding of the mAb (NEA9305) to the V3 loo[p of gp120, expressed on HIV-1 infected MT-4 cells at 92 uM. In kind it is functional, Homo sapiens. In a few lines: as §2
In assay [15] the test system is MT4. In words: (§5) Compound was tested for binding of the mAb (NEA9305) to the V3 loo[p of gp120, expressed on HIV-1 infected MT-4 cells at 18 uM. Type of assay: functional, Homo sapiens. The gist of the method:
as §2

The test system of assay [16] is CD4+ve Th. In words: Compound was tested for binding of the gp120 (strain IIIb)to the CD4+ T-cell lines at 3.7 uM. In kind it is functional. In a few lines: as §1
In assay [17] the test system is MT4. Kind of assay: (§6) Compound was tested for binding of the mAb (NEA9305) to the V3 loo[p of gp120, expressed on HIV-1 infected MT-4 cells at 0.73 uM. In kind it is functional, Homo sapiens. The gist of the method: as §2
For assay [18], the system named is MT4. In words: (§7) Compound was tested for binding of the mAb (NEA9305) to the V3 loo[p of gp120, expressed ion HIV-1 infected MT-4 cells at 3.7 uM. Type of assay: functional, Homo sapiens. The gist of the method:
as §2

Assay [19] concerns MT4. Described as §7. Type of assay: functional. Particulars: Homo sapiens. In a few lines: as §2
Assay [20] relates to CD4+ve Th. In words: Compound was tested for binding of the gp120 (strain IIIb)to the CD4+ T-cell lines at 92 uM. Type of assay: functional. The gist of the method: as §1
Assay [21] has as its system CD4+ve Th. Kind of assay: Compound was tested for binding of the gp120 (strain IIIb)to the CD4+ T-cell lines at 0.73 uM. In kind it is functional. In a few lines:
as §1

The test system of assay [22] is MT4. The description is as §5. Type of assay: functional. Particulars: Homo sapiens. The gist of the method: as §2
The test system of assay [23] is CD4+ve Th. Kind of assay: Compound was tested for binding of the gp120 (strain IIIb)to the CD4+ T-cell lines at 18 uM. In kind it is functional. The gist of the method: as §1
The subject of assay [24] is MT4. Described as §4. Particulars: Homo sapiens. Type of assay: functional. In a few lines:
as §2

For assay [25], the system named is MT4. Described as §6. Type of assay: functional. To be noted: Homo sapiens. In a few lines:
as §2

The term inhibition denotes the percentage by which the read-out fell short of the control. Low values mean little suppression, high ones strong suppression. One may read the EC50 as the concentration needed to bring the measured effect to its halfway point. Lower therefore signals a more potent agent. In the case of `CC(C)CCCC(C)[C@H]1CC[C@H]2[C@@H]3CCC4C[C@@H](CCC=C(c5cc(Cl)c(OCc6ccc(C(=O)[O-])cc6)c(C(=O)[O-])c5)c5cc(Cl)c(OCc6ccc(C(=O)[O-])cc6)c(C(=O)[O-])c5)CC[C@]4(C)[C@H]3CC[C@]12C.[Na+].[Na+].[Na+].[Na+]` (some centres not stated), the Positive cells in the assay on CD4+ve Th [1] is reported as 6.9%; in the assay on MT4 [2], 26.9%; in the assay with CD4+ve Th [5] it was 7.8%; in the assay with CD4+ve Th [6] it was 19.9%; with MT4 [7], 66.6%; with CD4+ve Th [9] it was 76.2%. Besides, the Positive cells amounted to 60.9% in the assay with MT4 [10] and 33.6% with MT4 [11]. In the assay on CD4+ve Th [1], this compound displayed an inhibition at 16 µM of 99%. Further, the Cytotoxicity was determined as 76 µM in the assay on CEM-SS [3] and 95 µM in the assay on MT4 [12]. The results for the EC50 in the assay on MT4 [4], in the assay with MT4 [8] (mt4) and in the assay with CEM-SS [13] (cem-ss) were 22 µM, 1.4 µM and 0.8 µM, respectively. In the assay with CD4+ve Th [5], this compound showed an inhibition at 81 µM of 98%. Besides, 3.2 µM produced 82% inhibition in the assay on CD4+ve Th [6]. Also, the inhibition at 0.65 µM in the assay with CD4+ve Th [9] came to 22%.
In the case of `CC(C)CCCC(C)[C@H]1CC[C@H]2[C@@H]3CCC4C[C@@H](CCC=C(c5cc(Cl)c(OCc6ccc(C(=O)O)cc6)c(C(=O)O)c5)c5cc(Cl)c(OCc6ccc(C(=O)O)cc6)c(C(=O)O)c5)CC[C@]4(C)[C@H]3CC[C@]12C` (some centres not stated), the Positive cells in the assay on MT4 [14] was determined as 23.8%; in the assay on MT4 [15] it was 34.4%; with CD4+ve Th [16] it was 25.3%; in the assay on MT4 [17], 65.9%; in the assay with MT4 [18], 58.4%; in the assay with CD4+ve Th [20], 6.8%. In addition, the Positive cells with CD4+ve Th [21] came to 88.2%; with CD4+ve Th [23] it was 8.3%. Also, the inhibition at 3.7 µM in the assay on CD4+ve Th [16] worked out at 79%; in the assay on MT4 [19] it was 16%. In addition, the values for the Cytotoxicity in the assay on CEM-SS [3] and in the assay on MT4 [12] were 72 µM and 88 µM, respectively. Further, the concentration giving a half-maximal response (EC50) in the assay with MT4 [8] (Homo sapiens, MT4) is 1.7 µM; in the assay on CEM-SS [13] (Homo sapiens, CEM-SS) it was 0.5 µM. The inhibition at 92 µM is 99% in the assay with CD4+ve Th [20] and 76% in the assay on MT4 [24]. The inhibition at 0.73 µM in the assay with CD4+ve Th [21] is 9%; with MT4 [25] it was 3%. In addition, the inhibition at 18 µM was found to be 58% in the assay on MT4 [22] and 98% in the assay with CD4+ve Th [23].
